The values below come from ChEMBL document CHEMBL3351393, “iNOS inhibitory activity of sesquiterpenoids and a monoterpenoid from the rhizomes of Curcuma wenyujin” (J Nat Prod, 2014).

The subject of series [1] is RAW264.7. As to the kind of experiment: Inhibition of LPS-induced NO production in mouse RAW264.7 cells by Griess assay. The format is functional, cell-based. The method, boiled down:
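RAW 264.7 mouse macrophages were seeded at 1 × 10^5 cells/well and left to adhere 2 h at 37 °C in 5% CO2. Nitrite accumulated in the supernatant was measured with Griess reagent, and IC50 values were derived. Hydrocortisone served as positive control.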
Background: Griess reagent forms a coloured azo dye with nitrite.

The test system of series [2] is RAW264.7. Description: Cytotoxicity against mouse RAW264.7 cells by MTT assay. Type of series: cell-based. On the technique in general: Tetrazolium dyes change colour on reduction, which living cells bring about.

Take `C=C(C)[C@H]1CC[C@](C)(O)[C@H]1CC(C(=O)O)=C(C)C`: in the series with RAW264.7 [1], inhibition was half-maximal at 66.5 µM (IC50). Also, the Activity result in the series on RAW264.7 [2] is listed as “Non-toxic”.
Taken in the same sequence, the figures for `CC1=CC(=O)[C@@H]2C[C@@H]3[C@@](C)(O)CC[C@]13OC2(C)C` were 79.8 µM and “Non-toxic”.
The matching figures for `CC(C)=C1C[C@@]23O[C@]1(O)C[C@@](C)(O)[C@H]2CC[C@H]3C`: 87.6 µM and “Non-toxic”.
Regarding `C/C1=C\[C@H](O)C[C@]2(C)O[C@H]2C(=O)c2c(C)coc2C1`, the IC50 – broadly, the concentration at which inhibition is half-maximal – in the series on RAW264.7 [1] is 78.2 µM. Further, the Activity entry with RAW264.7 [2] is “Non-toxic”.
The matching figures for `CC(C)=C1C[C@]2(O)[C@@H](CC[C@@H]2C)[C@@](C)(O)CC1=O`: 92.4 µM and “Non-toxic”.
The matching figures for `CC(=O)C(C[C@@H]1[C@H](C(C)=O)CC[C@]1(C)O)=C(C)C`: 78.7 µM and “Non-toxic”.
The matching figures for `CC(C)=C1C[C@]2(O)[C@@H](C)CC[C@@H]2[C@@](C)(O)CC1=O`: 89.2 µM and “Non-toxic”.
For the compound `CC1=C2C[C@H]3[C@@](C)(O)CC[C@@]34O[C@@]2(C[C@@]4(C)O)OC1=O`, it took 8.5 µM to reach half-maximal inhibition in the series on RAW264.7 [1] (IC50). Further, the Activity result in the series with RAW264.7 [2] is recorded as “Non-toxic”.
In turn, `C[C@]12CCC(=O)C=C1CC[C@@H]1[C@@H]2[C@@H](O)C[C@@]2(C)[C@H]1CC[C@]2(O)C(=O)CO` [HYDROCORTISONE] yielded an IC50 in the series on RAW264.7 [1] of 51.4 µM.
For `CC1=C2C[C@H]3[C@@](C)(O)CC[C@@]34O[C@@]2(C[C@]4(C)O)OC1=O`, the IC50 with RAW264.7 [1] came to 7.6 µM. The Activity entry in the series on RAW264.7 [2] is reported as “Non-toxic”.
The matching figures for `Cc1coc2c1C(=O)[C@]1(O)[C@@H](C)CC[C@H]1C(CO)=C2`: 47.7 µM and “Non-toxic”.
The matching figures for `CC(C)=C1C[C@@H]2O[C@H](CC[C@]2(C)O)/C(C)=C/C1=O`: 48.6 µM and “Non-toxic”.
The matching figures for `CC1=CC(=O)C[C@@H]2[C@H]1CC[C@@]2(C)O`: 77.9 µM and “Non-toxic”.
In the series on RAW264.7 [1], `C=C(C)[C@@H]1CC[C@](C)(O)[C@H]1CC(C(=O)O)=C(C)C` had a 50% inhibitory concentration (IC50) of 68.4 µM. For the same compound, the Activity entry with RAW264.7 [2] is listed as “Non-toxic”.
